# ChEMBL document CHEMBL5154906, “Design of a Potent, Selective, and Brain-Penetrant Inhibitor of Wnt-Deactivating Enzyme Notum by Optimization of a Crystallographic Fragment Hit” (J Med Chem, 2022)
# Key:
# [1] = biological target: T1, Palmitoleoyl-protein carboxylesterase NOTUM (Homo sapiens, UniProt Q6P988, C330S); test: Inhibition of human Notum (S81 to T451 residues) Cys330Ser mutant expressed in HEK293S cells using OPTS as substrate incubated for 40 mins by fluorescence based assay
# [2] = Metabolic stability in human liver microsomes assessed as intrinsic clearance; type: ADME, Microsome; settings: read-out: CLH
# [3] = Metabolic stability in mouse liver microsomes assessed as intrinsic clearance; type: ADME, Microsome; settings: read-out: CLH
# [4] = Metabolic stability in mouse hepatocyte assessed as intrinsic clearance measured per 10^6 cells; type: ADME, cell-based; settings: hepatocytes, read-out: CLH
# [5] = biological target: T1, Palmitoleoyl-protein carboxylesterase NOTUM; test: Inhibition of human Notum (S81 to T451 residues) Cys330Ser mutant expressed in HEK293S cells at 100 uM using OPTS as substrate incubated for 40 mins by fluorescence based assay relative to control; type: cell-based
# How it was run: (§1)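 Recombinant human Notum (81–451, Cys330Ser) was the enzyme and OPTS the carboxylesterase substrate. Values are percent inhibition at a single concentration, 10 μM or 100 μM.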
# [6] = Drug uptake in mouse assessed as brain concentration at 30 mg/kg, po administered twice daily for 7 days; type: ADME, organism-based; settings: in vivo, 168 h, time 7 day
# How it was run: (§2)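 Mice received 30 mg/kg orally twice daily, at T = 0 and 9 h, in formulation A (DMSO 2% v/v + 10% v/v Solutol in 1× PBS, 98% v/v). Plasma and brain drug concentrations were followed over time.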
# [7] = biological target: Glycogen synthase kinase-3 (Homo sapiens) (UniProt P49840+P49841); test: Inhibition of GSK3 (unknown origin) at 10 uM relative to control; type: protein assay
# Sequence of Glycogen synthase kinase-3 (Homo sapiens) (P49840 whole entry, looked up): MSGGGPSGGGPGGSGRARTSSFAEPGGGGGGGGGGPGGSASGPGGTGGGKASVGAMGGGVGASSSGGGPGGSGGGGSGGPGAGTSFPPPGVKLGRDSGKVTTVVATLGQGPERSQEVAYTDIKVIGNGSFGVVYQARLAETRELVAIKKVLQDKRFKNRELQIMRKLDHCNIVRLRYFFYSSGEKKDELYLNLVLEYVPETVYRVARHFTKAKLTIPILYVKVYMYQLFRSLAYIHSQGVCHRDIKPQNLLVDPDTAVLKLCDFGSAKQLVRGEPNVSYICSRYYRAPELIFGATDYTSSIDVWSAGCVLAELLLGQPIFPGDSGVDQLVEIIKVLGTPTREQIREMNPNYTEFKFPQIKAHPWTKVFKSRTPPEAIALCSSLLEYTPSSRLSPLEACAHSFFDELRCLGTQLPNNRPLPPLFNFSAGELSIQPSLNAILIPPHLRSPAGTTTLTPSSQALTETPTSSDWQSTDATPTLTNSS
# Sequence of Glycogen synthase kinase-3 (Homo sapiens) (P49841 whole entry, looked up): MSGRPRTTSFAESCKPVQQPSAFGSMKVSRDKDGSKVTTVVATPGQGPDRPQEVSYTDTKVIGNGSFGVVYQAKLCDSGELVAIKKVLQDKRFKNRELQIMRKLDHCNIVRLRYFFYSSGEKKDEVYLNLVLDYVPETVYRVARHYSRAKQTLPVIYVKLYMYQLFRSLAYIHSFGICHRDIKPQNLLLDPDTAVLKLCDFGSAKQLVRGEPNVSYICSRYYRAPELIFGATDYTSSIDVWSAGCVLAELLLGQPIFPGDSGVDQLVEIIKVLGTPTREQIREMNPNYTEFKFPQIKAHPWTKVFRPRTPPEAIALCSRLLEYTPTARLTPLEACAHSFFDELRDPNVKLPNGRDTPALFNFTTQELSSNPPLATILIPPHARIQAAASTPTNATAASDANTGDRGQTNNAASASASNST
# [8] = Toxicity in aged APP/PS1 mouse at 30 mg/kg, po administered twice daily for 7 days; settings: in vivo, 168 h
# [9] = biological target: Casein kinase I isoform alpha (Homo sapiens) (UniProt P48729); test: Inhibition of CK1 (unknown origin) at 10 uM relative to control
# Sequence of Casein kinase I isoform alpha (Homo sapiens) (P48729 2-337 limits assumed): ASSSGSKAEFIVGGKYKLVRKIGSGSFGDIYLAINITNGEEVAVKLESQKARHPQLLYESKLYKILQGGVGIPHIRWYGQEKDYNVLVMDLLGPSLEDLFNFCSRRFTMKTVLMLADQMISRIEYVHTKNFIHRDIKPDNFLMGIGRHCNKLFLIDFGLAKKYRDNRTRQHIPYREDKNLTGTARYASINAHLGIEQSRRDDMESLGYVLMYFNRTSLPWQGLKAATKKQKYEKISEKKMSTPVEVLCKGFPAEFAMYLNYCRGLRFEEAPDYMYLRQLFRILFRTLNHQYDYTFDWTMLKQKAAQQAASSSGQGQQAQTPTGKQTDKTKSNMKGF
# [10] = Metabolic stability in rat liver microsomes assessed as intrinsic clearance; type: ADME, Microsome; settings: read-out: CLH
# [11] = in vivo; settings: Sprague-Dawley, rat, brain, po, 10 mg/kg
# [12] = Toxicity in wild type mouse at 30 mg/kg, po administered twice daily for 7 days; settings: in vivo, 168 h
# [13] = Drug uptake in mouse assessed as plasma concentration at 30 mg/kg, po administered twice daily for 7 days; type: ADME, organism-based; settings: in vivo, 168 h, time 7 day; how it was run: as §2
# [14] = Metabolic stability in dog liver microsomes assessed as intrinsic clearance; type: ADME, Canis lupus familiaris, Microsome; settings: read-out: CLH
# [15] = biological target: T1, Palmitoleoyl-protein carboxylesterase NOTUM; test: Inhibition of human Notum (S81 to T451 residues) Cys330Ser mutant expressed in HEK293S cells at 10 uM using OPTS as substrate incubated for 40 mins by fluorescence based assay relative to control; type: cell-based; how it was run: as §1
# [16] = Efflux ratio of apparent permeability from basolateral to apical side over apical to basolateral side in MDCK-MDR1 cells; settings: dog
# T1 sequence (Q6P988 20-496 C330S limits assumed): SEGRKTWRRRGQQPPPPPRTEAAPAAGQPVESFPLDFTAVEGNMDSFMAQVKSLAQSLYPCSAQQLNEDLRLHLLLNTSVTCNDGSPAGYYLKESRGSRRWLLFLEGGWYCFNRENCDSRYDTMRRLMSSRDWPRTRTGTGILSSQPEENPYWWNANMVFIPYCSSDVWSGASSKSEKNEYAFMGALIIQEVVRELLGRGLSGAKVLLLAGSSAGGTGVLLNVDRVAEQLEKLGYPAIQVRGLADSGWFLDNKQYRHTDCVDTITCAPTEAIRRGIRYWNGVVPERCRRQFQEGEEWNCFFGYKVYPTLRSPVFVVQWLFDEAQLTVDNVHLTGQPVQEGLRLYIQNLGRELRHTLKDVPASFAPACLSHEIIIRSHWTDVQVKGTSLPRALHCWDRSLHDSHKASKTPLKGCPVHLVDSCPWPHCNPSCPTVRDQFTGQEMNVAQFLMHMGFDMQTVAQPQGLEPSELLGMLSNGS
smiles,measurement,setting,value
OCc1cn(-c2ccc(C(F)(F)F)cc2)nn1,IC50,[1],8.8 µM
OCc1cn(-c2ccc(C(F)(F)F)c(Cl)c2)nn1,IC50,[1],1 µM
OCc1cn(-c2ccc3c(c2)OCO3)nn1,IC50,[1],28 µM
OCc1cn(-c2ccccc2Cl)nn1,IC50,[1],32 µM
OCc1cn(-c2ccc(Cl)c(Cl)c2)nn1,IC50,[1],0.5 µM
same,microsomal CLint,[2],12 µL/min/mg
OCc1cn(-c2cccc(Cl)c2)nn1,IC50,[1],6.3 µM
[2H]c1nnn(-c2ccc(Cl)c(C(F)(F)F)c2Cl)c1[2H],microsomal CLint,[3],5.4 µL/min/mg
OCc1cn(-c2ccc(Cl)c(C(F)(F)F)c2Cl)nn1,microsomal CLint,[3],6.7 µL/min/mg
same,hepatocyte CLint,[4],48 µL/min/1e6 cells
same,microsomal CLint,[2],1.7 µL/min/mg
OCc1cn(-c2cccc(Cl)c2Cl)nn1,IC50,[1],5.1 µM
OCc1cn(-c2ccc3c(c2)OCCO3)nn1,IC50,[1],32 µM
OCc1cn(-c2ccccc2F)nn1,IC50,[1],64 µM
OCc1cn(-c2cc(Cl)ccc2Cl)nn1,IC50,[1],23 µM
OCc1cn(-c2ccc(Cl)cc2Cl)nn1,IC50,[1],5.6 µM
OCc1cn(-c2cc(Cl)cc(Cl)c2)nn1,IC50,[1],2.4 µM
OCc1cn(-c2cccc(C(F)(F)F)c2)nn1,IC50,[1],2.3 µM
OCc1cn(-c2ccc(F)cc2)nn1,inhibition at 100 µM,[5],40%
FC(F)(F)c1c(Cl)ccc(-n2ccnn2)c1Cl,Ct,[6],Active
same,microsomal CLint,[3],3.2 µL/min/mg
same,hepatocyte CLint,[4],19.4 µL/min/1e6 cells
same,inhibition,[7],< 50%
same,Activity,[8],Non-Toxic
same,inhibition,[9],< 50%
same,microsomal CLint,[10],< 9.6 µL/min/mg
same,AUC(0-inf),[11],46100 ng·h/mL
same,Activity,[12],Non-Toxic
same,Cp,[13],Active
same,microsomal CLint,[14],10.8 µL/min/mg
same,microsomal CLint,[2],1.5 µL/min/mg
OCc1cn(-c2ccc(Cl)c(C(F)(F)F)c2)nn1,IC50,[1],0.065 µM
Cc1cccc(-n2cc(CO)nn2)c1,inhibition at 10 µM,[15],40%
Cc1ccc(-n2cc(CO)nn2)cc1C,IC50,[1],0.73 µM
FC(F)(F)c1c(Cl)cnc(-n2ccnn2)c1Cl,Ratio,[16],2.5
